From ChEMBL document CHEMBL2385076, “Discovery of 2-((1H-benzo[d]imidazol-1-yl)methyl)-4H-pyrido[1,2-a]pyrimidin-4-ones as novel PKM2 activators” (Bioorg Med Chem Lett, 2013)
Activity calls are given as the source filed them.

Tests used:
[1] = tested on: SNU-449; assay: Antiproliferative activity against human SNU449 cells at 10 uM after 5 days; assay type: functional, cell-based
Summary of the method: (§1)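 Cells plated in Optimem-GlutaMax medium and cultured overnight before exposure to 10 µM compound. Viability measured with CytoTox-Glo after 5 days of treatment.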

[2] = biological target: Sodium-dependent serotonin transporter (Homo sapiens) (UniProt P31645); assay: Binding affinity to human 5-HT transporter by radioligand binding assay
Summary of the method: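 CEREP panel binding measured by displacement of an antagonist radioligand.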

[3] = biological target: Myosin light chain kinase 2, skeletal/cardiac muscle (Homo sapiens) (UniProt Q9H1R3); assay: Inhibition of MYLK2 (unknown origin)
[4] = biological target: MAP kinase p38 (Homo sapiens) (UniProt O15264+Q15759+Q16539+P53778); assay: Inhibition of p38 (unknown origin); assay type: protein assay
[5] = biological target: Tyrosine-protein kinase BTK (Homo sapiens) (UniProt Q06187); assay: Inhibition of BTK (unknown origin)
[6] = biological target: Serine/threonine-protein kinase 3 (Homo sapiens) (UniProt Q13188); assay: Inhibition of STK3 (unknown origin)
[7] = biological target: Serine/threonine-protein kinase PAK 4 (Homo sapiens) (UniProt O96013); assay: Inhibition of PAK4 (unknown origin)
[8] = biological target: Mu-type opioid receptor (Homo sapiens) (UniProt P35372); assay: Binding affinity to human mu opioid receptor by radioligand binding assay
Summary of the method: (§2)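 CEREP panel binding measured by displacement of an agonist radioligand.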

[9] = biological target: Serine/threonine-protein kinase Sgk1 (Homo sapiens) (UniProt O00141); assay: Inhibition of SGK (unknown origin)
[10] = organism: Rattus norvegicus; assay: Binding affinity to central-type benzodiazepine receptor in rat cerebral cortex; assay type: tissue-based
[11] = biological target: Epidermal growth factor receptor (Homo sapiens) (UniProt P00533); assay: Inhibition of EGFR (unknown origin)
[12] = organism: Homo sapiens; assay: Binding affinity to L-type calcium channel diltiazem binding site (unknown origin) by radioligand binding assay
[13] = biological target: Tyrosine-protein kinase ABL1 (Homo sapiens) (UniProt P00519); assay: Inhibition of ABL1 (unknown origin)
[14] = biological target: Insulin receptor (Homo sapiens) (UniProt P06213); assay: Inhibition of INSR (unknown origin)
[15] = biological target: Mitogen-activated protein kinase 1 (Homo sapiens) (UniProt P28482); assay: Inhibition of MAPK1 (unknown origin)
[16] = biological target: Serine/threonine-protein kinase pim-2 (Homo sapiens) (UniProt Q9P1W9); assay: Inhibition of PIM2 (unknown origin)
[17] = biological target: T1, Pyruvate kinase PKM (Homo sapiens, UniProt P14618); assay: Activation of PKM2 in human Huh7 cells assessed as production of pyruvate and ATP by fluorescence assay; assay type: cell-based, Huh-7
Summary of the method: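 Huh7 hepatocellular carcinoma cells were treated with compound and lysed, and the lysate was given PEP and ADP. The pyruvate formed was oxidized by pyruvate oxidase, and the fluorescence, proportional to pyruvate, was read as cellular pyruvate kinase activity.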

[18] = biological target: Vascular endothelial growth factor receptor 2 (Homo sapiens) (UniProt P35968); assay: Inhibition of KDR (unknown origin)
[19] = biological target: T1, Pyruvate kinase PKM; assay: Activation of PKM2 in human Huh7 cells assessed as formation of enzyme tetramers; assay type: cell-based; conditions: Huh-7
Target sequence in this assay (P14618 2-531 limits assumed): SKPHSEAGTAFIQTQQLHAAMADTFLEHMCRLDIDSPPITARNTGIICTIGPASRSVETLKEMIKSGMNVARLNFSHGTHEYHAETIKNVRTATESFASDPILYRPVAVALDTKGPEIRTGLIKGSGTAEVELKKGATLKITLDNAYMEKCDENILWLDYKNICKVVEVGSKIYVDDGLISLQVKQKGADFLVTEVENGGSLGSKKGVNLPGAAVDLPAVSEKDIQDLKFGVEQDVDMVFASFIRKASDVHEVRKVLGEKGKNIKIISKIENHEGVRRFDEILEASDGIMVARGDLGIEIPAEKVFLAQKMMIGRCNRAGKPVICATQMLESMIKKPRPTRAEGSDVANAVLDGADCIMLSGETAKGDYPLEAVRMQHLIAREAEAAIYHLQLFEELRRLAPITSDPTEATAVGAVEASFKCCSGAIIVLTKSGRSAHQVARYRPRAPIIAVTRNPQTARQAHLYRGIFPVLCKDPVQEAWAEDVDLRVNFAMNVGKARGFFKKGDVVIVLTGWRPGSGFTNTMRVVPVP

[20] = biological target: 5-hydroxytryptamine receptor 2B (Homo sapiens) (UniProt P41595); assay: Binding affinity to human 5-HT2B receptor by radioligand binding assay; summary of the method: as §2
[21] = biological target: Serine/threonine-protein kinase 26 (Homo sapiens) (UniProt Q9P289); assay: Inhibition of MST4 (unknown origin)
[22] = biological target: Casein kinase II subunit alpha' (Homo sapiens) (UniProt P19784); assay: Inhibition of CSNK2A2 (unknown origin)
[23] = biological target: Proto-oncogene tyrosine-protein kinase Src (Homo sapiens) (UniProt P12931); assay: Inhibition of SRC (unknown origin)
[24] = biological target: Casein kinase I isoform alpha (Homo sapiens) (UniProt P48729); assay: Inhibition of CSNK1A1 (unknown origin)
[25] = biological target: Cannabinoid receptor 1 (Homo sapiens) (UniProt P21554); assay: Binding affinity to cannabinoid CB1 receptor (unknown origin)
[26] = tested on: SNU-182; assay: Antiproliferative activity against human SNU182 cells at 10 uM after 5 days; assay type: functional, cell-based; summary of the method: as §1
[27] = biological target: Serine/threonine-protein kinase Chk2 (Homo sapiens) (UniProt O96017); assay: Inhibition of CHEK2 (unknown origin)
[28] = biological target: Calcium/calmodulin-dependent protein kinase type II subunit alpha (Homo sapiens) (UniProt Q9UQM7); assay: Inhibition of CAMK2A (unknown origin)
[29] = biological target: Serine/threonine-protein kinase Chk1 (Homo sapiens) (UniProt O14757); assay: Inhibition of CHEK1 (unknown origin)

Sequence of Sodium-dependent serotonin transporter (Homo sapiens) (P31645 whole entry, looked up): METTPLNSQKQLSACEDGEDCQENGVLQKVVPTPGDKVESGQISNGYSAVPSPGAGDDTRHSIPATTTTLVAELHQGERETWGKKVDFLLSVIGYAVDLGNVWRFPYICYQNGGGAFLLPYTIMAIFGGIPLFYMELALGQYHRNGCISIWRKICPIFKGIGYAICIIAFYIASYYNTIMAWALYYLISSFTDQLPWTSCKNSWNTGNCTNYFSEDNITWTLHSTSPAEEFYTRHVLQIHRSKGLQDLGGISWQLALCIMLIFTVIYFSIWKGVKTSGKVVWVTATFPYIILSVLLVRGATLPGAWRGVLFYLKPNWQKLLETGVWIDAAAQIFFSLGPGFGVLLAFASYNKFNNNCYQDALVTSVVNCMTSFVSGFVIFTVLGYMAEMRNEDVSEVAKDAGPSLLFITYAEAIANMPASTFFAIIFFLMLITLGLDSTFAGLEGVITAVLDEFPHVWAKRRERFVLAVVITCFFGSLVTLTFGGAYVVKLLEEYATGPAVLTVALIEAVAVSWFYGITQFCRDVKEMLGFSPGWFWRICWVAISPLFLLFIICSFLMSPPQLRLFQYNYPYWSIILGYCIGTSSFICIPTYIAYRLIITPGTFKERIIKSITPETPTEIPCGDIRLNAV
Sequence of Serine/threonine-protein kinase PAK 4 (Homo sapiens) (O96013 whole entry, looked up): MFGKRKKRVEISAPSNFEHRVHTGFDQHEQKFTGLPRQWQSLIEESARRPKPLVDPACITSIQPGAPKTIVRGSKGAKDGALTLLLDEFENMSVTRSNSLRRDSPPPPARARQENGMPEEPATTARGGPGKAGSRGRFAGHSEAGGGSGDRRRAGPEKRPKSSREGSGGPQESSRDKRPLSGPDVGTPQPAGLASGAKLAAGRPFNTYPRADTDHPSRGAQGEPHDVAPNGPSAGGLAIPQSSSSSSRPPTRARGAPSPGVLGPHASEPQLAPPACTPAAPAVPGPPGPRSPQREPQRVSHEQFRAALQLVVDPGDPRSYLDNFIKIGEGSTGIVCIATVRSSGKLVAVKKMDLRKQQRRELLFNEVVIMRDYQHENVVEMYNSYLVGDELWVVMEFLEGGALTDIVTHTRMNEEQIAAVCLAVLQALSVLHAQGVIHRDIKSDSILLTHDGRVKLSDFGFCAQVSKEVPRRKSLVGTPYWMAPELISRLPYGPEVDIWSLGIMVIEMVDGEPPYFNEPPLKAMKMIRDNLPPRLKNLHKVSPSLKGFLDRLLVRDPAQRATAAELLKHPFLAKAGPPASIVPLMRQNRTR
Sequence of Mu-type opioid receptor (Homo sapiens) (P35372 whole entry): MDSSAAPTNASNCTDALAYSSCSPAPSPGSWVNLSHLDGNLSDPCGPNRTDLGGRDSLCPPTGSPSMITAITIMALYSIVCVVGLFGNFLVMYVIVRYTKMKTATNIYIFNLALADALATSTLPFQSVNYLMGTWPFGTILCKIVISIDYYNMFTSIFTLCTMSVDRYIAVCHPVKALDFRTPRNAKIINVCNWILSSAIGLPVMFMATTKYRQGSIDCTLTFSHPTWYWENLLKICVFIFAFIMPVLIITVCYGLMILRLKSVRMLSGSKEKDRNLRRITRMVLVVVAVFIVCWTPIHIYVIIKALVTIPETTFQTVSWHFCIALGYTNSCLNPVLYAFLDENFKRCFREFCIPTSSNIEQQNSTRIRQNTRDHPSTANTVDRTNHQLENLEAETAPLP
Sequence of Serine/threonine-protein kinase 3 (Homo sapiens) (Q13188 whole entry): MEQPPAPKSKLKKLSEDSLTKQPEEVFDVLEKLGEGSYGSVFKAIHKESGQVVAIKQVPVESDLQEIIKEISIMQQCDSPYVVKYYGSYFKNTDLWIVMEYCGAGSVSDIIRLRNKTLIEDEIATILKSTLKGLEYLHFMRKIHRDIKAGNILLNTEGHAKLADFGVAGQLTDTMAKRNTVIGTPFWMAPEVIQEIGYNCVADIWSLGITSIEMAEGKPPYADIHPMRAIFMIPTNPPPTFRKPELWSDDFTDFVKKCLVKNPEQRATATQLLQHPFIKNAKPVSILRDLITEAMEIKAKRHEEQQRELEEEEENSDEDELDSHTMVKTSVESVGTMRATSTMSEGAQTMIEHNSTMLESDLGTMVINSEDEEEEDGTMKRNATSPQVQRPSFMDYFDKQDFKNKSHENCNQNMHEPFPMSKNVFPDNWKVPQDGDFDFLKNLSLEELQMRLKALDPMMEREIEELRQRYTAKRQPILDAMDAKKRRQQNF
Sequence of Serine/threonine-protein kinase pim-2 (Homo sapiens) (Q9P1W9 whole entry, looked up): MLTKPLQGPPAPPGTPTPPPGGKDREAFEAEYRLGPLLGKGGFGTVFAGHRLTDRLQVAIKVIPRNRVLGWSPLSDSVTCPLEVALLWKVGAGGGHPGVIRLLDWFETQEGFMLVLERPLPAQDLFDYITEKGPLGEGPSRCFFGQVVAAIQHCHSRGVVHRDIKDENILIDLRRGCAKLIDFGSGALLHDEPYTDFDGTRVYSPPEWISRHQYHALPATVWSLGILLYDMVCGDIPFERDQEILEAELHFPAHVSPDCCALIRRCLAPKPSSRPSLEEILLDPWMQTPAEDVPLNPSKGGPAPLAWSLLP
Sequence of Mitogen-activated protein kinase 1 (Homo sapiens) (P28482 whole entry): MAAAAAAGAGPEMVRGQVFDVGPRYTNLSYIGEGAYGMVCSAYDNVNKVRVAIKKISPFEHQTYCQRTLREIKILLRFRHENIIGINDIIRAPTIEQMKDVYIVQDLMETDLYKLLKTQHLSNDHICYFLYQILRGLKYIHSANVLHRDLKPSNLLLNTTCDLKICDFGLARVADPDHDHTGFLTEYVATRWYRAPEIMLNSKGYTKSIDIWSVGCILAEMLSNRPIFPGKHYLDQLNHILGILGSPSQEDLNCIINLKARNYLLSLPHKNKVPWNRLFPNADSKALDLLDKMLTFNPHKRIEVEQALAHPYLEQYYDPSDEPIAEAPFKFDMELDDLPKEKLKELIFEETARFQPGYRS
Sequence of Calcium/calmodulin-dependent protein kinase type II subunit alpha (Homo sapiens) (Q9UQM7 whole entry): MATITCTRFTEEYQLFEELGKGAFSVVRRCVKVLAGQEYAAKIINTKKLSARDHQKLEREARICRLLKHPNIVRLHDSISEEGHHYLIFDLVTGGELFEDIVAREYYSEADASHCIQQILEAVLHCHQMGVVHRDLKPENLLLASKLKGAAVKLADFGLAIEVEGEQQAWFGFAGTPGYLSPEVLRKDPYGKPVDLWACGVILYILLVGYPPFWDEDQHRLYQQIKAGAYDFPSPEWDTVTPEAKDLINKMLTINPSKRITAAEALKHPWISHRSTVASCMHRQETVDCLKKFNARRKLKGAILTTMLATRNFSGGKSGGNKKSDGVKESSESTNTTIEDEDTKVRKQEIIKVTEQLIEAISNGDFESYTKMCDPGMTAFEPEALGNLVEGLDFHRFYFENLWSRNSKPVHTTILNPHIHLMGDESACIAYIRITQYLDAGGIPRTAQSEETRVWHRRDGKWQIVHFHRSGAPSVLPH
Sequence of Myosin light chain kinase 2, skeletal/cardiac muscle (Homo sapiens) (Q9H1R3 whole entry): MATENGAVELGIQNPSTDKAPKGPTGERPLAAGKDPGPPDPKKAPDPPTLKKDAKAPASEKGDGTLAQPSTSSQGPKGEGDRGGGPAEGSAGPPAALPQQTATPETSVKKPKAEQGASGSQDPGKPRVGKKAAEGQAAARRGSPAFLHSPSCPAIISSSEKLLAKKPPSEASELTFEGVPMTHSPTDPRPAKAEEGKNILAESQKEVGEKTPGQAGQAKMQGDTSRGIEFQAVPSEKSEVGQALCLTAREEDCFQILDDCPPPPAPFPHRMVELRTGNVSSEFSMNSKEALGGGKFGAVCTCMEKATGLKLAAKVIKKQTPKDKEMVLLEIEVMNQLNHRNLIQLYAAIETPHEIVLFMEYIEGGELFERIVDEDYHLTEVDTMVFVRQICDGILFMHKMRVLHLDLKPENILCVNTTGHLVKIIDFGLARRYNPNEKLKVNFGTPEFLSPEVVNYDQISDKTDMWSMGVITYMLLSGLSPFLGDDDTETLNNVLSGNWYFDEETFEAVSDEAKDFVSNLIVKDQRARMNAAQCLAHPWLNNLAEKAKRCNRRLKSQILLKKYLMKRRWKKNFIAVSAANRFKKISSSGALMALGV
Sequence of Casein kinase II subunit alpha' (Homo sapiens) (P19784 whole entry, looked up): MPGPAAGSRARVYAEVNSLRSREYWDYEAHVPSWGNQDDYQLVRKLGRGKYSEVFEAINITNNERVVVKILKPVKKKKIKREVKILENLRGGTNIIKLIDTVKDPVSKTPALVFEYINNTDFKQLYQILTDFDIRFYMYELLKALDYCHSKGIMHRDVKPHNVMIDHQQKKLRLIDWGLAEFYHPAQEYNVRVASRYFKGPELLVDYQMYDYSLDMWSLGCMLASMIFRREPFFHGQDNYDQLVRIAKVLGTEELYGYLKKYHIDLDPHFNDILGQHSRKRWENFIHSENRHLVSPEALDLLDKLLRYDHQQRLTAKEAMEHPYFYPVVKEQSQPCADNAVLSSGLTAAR

Cc1cccc2nc(Cn3cnc4ccccc43)cc(=O)n12
70 nM: EC50 [17]
active: Activity [19]
inactive: Activity [1] | Activity [2] | inhibition [3] | inhibition [4] | inhibition [5] | inhibition [6] | inhibition [7] | Activity [8] | inhibition [9] | Activity [10] | inhibition [11] | Activity [12] | inhibition [13] | inhibition [14] | inhibition [15] | inhibition [16] | inhibition [18] | Activity [20] | inhibition [21] | inhibition [22] | inhibition [23] | inhibition [24] | Activity [25] | Activity [26] | inhibition [27] | inhibition [28] | inhibition [29]
